Values after ≈ are worked out from the molar mass of the structure shown.
Experiments:
Type in all cases: functional
Staphylococcus aureus [1] = assay: Antibacterial activity against Staphylococcus aureus 144 after 24 hrs by CLSI based broth micro dilution method
In short: (§1)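 Broth microdilution run per CLSI. MRSA ATCC 43300 served as the QC strain, with the CLSI QC range as reference. S. aureus AD3 and 144 are clinical isolates from Guangdong Province. Pleuromutilin and tiamulin were run as reference drugs.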

Staphylococcus aureus [2] = assay: Bactericidal activity against Staphylococcus aureus AD3 preincubated 16 to 20 hrs followed by subculturing and measured after over night
In short: (§2)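 MBC by CLSI broth microdilution on the same strain panel: S. aureus ATCC 43300, ATCC 29213, clinical isolates AD3 and 144, E. coli ATCC 25922; ATCC 43300 served as QC strain.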

Staphylococcus aureus [3] = assay: Antibacterial activity against Staphylococcus aureus ATCC 29213 after 24 hrs by CLSI based broth micro dilution method; in short: as §1
Staphylococcus aureus [4] = assay: Antibacterial activity against methicillin-resistant Staphylococcus aureus ATCC 43300 after 24 hrs by CLSI based broth micro dilution method; in short: as §1
Staphylococcus aureus [5] = assay: Bactericidal activity against Staphylococcus aureus ATCC 29213 preincubated 16 to 20 hrs followed by subculturing and measured after over night; in short: as §2
[6] = Ratio of MBC for bactericidal activity against methicillin-resistant Staphylococcus aureus ATCC 43300 to MIC for antibacterial activity against methicillin-resistant Staphylococcus aureus ATCC 4330
Escherichia coli [7] = assay: Bactericidal activity against Escherichia coli ATCC 25922 preincubated 16 to 20 hrs followed by subculturing and measured after over night; in short: as §2
Staphylococcus aureus [8] = assay: Antibacterial activity against Staphylococcus aureus AD3 after 24 hrs by CLSI based broth micro dilution method
In short: (§3)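 CLSI broth microdilution MIC against S. aureus ATCC 43300 (MRSA), ATCC 29213, clinical isolates AD3 and 144 (Guangdong Province), and E. coli ATCC 25922; ATCC 43300 served as QC strain, with the CLSI quality control range as reference.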

Staphylococcus aureus [9] = assay: Bactericidal activity against Staphylococcus aureus 144 preincubated 16 to 20 hrs followed by subculturing and measured after over night; in short: as §2
Escherichia coli [10] = assay: Antibacterial activity against Escherichia coli ATCC 25922 after 24 hrs by CLSI based broth micro dilution method; in short: as §3
Staphylococcus aureus [11] = assay: Bactericidal activity against methicillin-resistant Staphylococcus aureus ATCC 43300 preincubated 16 to 20 hrs followed by subculturing and measured after over night
In short: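 MBC determined by the CLSI broth microdilution method against MRSA ATCC 43300, with ATCC 43300 also serving as the QC strain. Pleuromutilin and tiamulin were reference drugs.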

Row | Structure (SMILES) | MIC (Staphylococcus aureus [1]) [µg/mL] | MBC (Staphylococcus aureus [2]) [µg/mL] | MIC (Staphylococcus aureus [3]) [µg/mL] | MIC (Staphylococcus aureus [4]) [µg/mL] | MBC (Staphylococcus aureus [5]) [µg/mL] | Ratio [6] | MBC (Escherichia coli [7]) [µg/mL] | MIC (Staphylococcus aureus [8]) [µg/mL] | MBC (Staphylococcus aureus [9]) [µg/mL] | MIC (Escherichia coli [10]) [µg/mL] | MBC (Staphylococcus aureus [11]) [µg/mL]
1 | C=C[C@]1(C)C[C@@H](OC(=O)CSc2ccccc2NC(=O)Cn2cc(CN3CCN(c4cccc(F)c4)CC3)nn2)[C@]2(C)[C@H](C)CC[C@]3(CCC(=O)[C@H]32)[C@@H](C)[C@@H]1O | 1 (≈ 1.27 µM) | 1 (≈ 1.27 µM) | 0.5 (≈ 0.635 µM) | 1 (≈ 1.27 µM) | 0.5 (≈ 0.635 µM) | 1 | > 32 | 0.5 (≈ 0.635 µM) | 2 (≈ 2.54 µM) | > 32 | 2 (≈ 2.54 µM)
2 | C=C[C@]1(C)C[C@@H](OC(=O)CSc2ccccc2NC(=O)Cn2cc(CN3CCC(CCO)CC3)nn2)[C@]2(C)[C@H](C)CC[C@]3(CCC(=O)[C@H]32)[C@@H](C)[C@@H]1O | 0.5 (≈ 0.679 µM) | 1 (≈ 1.36 µM) | 0.5 (≈ 0.679 µM) | 0.5 (≈ 0.679 µM) | 0.5 (≈ 0.679 µM) | 1 | > 32 | 1 (≈ 1.36 µM) | 0.5 (≈ 0.679 µM) | > 32 | 1 (≈ 1.36 µM)
3 | C=C[C@]1(C)C[C@@H](OC(=O)CSc2ccccc2NC(=O)Cn2cc(CN3CCN(C)CC3)nn2)[C@]2(C)[C@H](C)CC[C@]3(CCC(=O)[C@H]32)[C@@H](C)[C@@H]1O | 0.5 (≈ 0.707 µM) | 1 (≈ 1.41 µM) | 0.25 (≈ 0.354 µM) | 0.25 (≈ 0.354 µM) | 0.5 (≈ 0.707 µM) | 1 | > 32 | 0.5 (≈ 0.707 µM) | 2 (≈ 2.83 µM) | > 32 | 0.5 (≈ 0.707 µM)
4 | C=C[C@]1(C)C[C@@H](OC(=O)CSc2ccccc2NC(=O)Cn2cc(CN3CCN(c4cccc(C)c4)CC3)nn2)[C@]2(C)[C@H](C)CC[C@]3(CCC(=O)[C@H]32)[C@@H](C)[C@@H]1O | 1 (≈ 1.28 µM) | 4 (≈ 5.11 µM) | 1 (≈ 1.28 µM) | 1 (≈ 1.28 µM) | 2 (≈ 2.55 µM) | 1 | > 32 | 2 (≈ 2.55 µM) | 8 (≈ 10.2 µM) | > 32 | 1 (≈ 1.28 µM)
5 | C=C[C@]1(C)C[C@@H](OC(=O)CSc2ccccc2NC(=O)Cn2cc(CN3CCN(c4ccc(F)cc4)CC3)nn2)[C@]2(C)[C@H](C)CC[C@]3(CCC(=O)[C@H]32)[C@@H](C)[C@@H]1O | 1 (≈ 1.27 µM) | 1 (≈ 1.27 µM) | 0.5 (≈ 0.635 µM) | 1 (≈ 1.27 µM) | 0.5 (≈ 0.635 µM) | 1 | > 32 | 0.5 (≈ 0.635 µM) | 2 (≈ 2.54 µM) | > 32 | 1 (≈ 1.27 µM)
6 | C=C[C@]1(C)C[C@@H](OC(=O)CSc2ccccc2NC(=O)Cn2cc(CN3CCCC3)nn2)[C@]2(C)[C@H](C)CC[C@]3(CCC(=O)[C@H]32)[C@@H](C)[C@@H]1O | 0.25 (≈ 0.369 µM) | 0.5 (≈ 0.738 µM) | 0.25 (≈ 0.369 µM) | 0.25 (≈ 0.369 µM) | 4 (≈ 5.9 µM) | 1 | > 32 | 0.25 (≈ 0.369 µM) | 0.5 (≈ 0.738 µM) | > 32 | 0.5 (≈ 0.738 µM)
7 | C=C[C@]1(C)C[C@@H](OC(=O)CSc2ccccc2NC(=O)Cn2cc(CN3CCN(c4ccccc4)CC3)nn2)[C@]2(C)[C@H](C)CC[C@]3(CCC(=O)[C@H]32)[C@@H](C)[C@@H]1O | 1 (≈ 1.3 µM) | 1 (≈ 1.3 µM) | 0.5 (≈ 0.65 µM) | 0.5 (≈ 0.65 µM) | 0.5 (≈ 0.65 µM) | 1 | > 32 | 0.5 (≈ 0.65 µM) | 2 (≈ 2.6 µM) | > 32 | 0.5 (≈ 0.65 µM)
8 | C=C[C@]1(C)C[C@@H](OC(=O)CSc2ccccc2NC(=O)Cn2cc(CN3CCCC(CO)C3)nn2)[C@]2(C)[C@H](C)CC[C@]3(CCC(=O)[C@H]32)[C@@H](C)[C@@H]1O (some centres undefined) | 0.5 (≈ 0.693 µM) | 1 (≈ 1.39 µM) | 0.5 (≈ 0.693 µM) | 0.5 (≈ 0.693 µM) | 0.5 (≈ 0.693 µM) | 1 | > 32 | 0.5 (≈ 0.693 µM) | 0.5 (≈ 0.693 µM) | > 32 | 0.5 (≈ 0.693 µM)
9 | C=C[C@]1(C)C[C@@H](OC(=O)CSc2ccccc2NC(=O)Cn2cc(CN3CCN(c4ccccc4O)CC3)nn2)[C@]2(C)[C@H](C)CC[C@]3(CCC(=O)[C@H]32)[C@@H](C)[C@@H]1O | 1 (≈ 1.27 µM) | 2 (≈ 2.55 µM) | 1 (≈ 1.27 µM) | 0.5 (≈ 0.637 µM) | 1 (≈ 1.27 µM) | 1 | > 32 | 1 (≈ 1.27 µM) | 2 (≈ 2.55 µM) | > 32 | 1 (≈ 1.27 µM)
10 | C=C[C@]1(C)C[C@@H](OC(=O)CSc2ccccc2NC(=O)Cn2cc(CN3CCN(c4ccccc4F)CC3)nn2)[C@]2(C)[C@H](C)CC[C@]3(CCC(=O)[C@H]32)[C@@H](C)[C@@H]1O | 1 (≈ 1.27 µM) | 1 (≈ 1.27 µM) | 0.5 (≈ 0.635 µM) | 1 (≈ 1.27 µM) | 1 (≈ 1.27 µM) | 1 | > 32 | 0.5 (≈ 0.635 µM) | 1 (≈ 1.27 µM) | > 32 | 2 (≈ 2.54 µM)
11 | C=C[C@]1(C)C[C@@H](OC(=O)CSc2ccccc2NC(=O)Cn2cc(CN3CCC(O)CC3)nn2)[C@]2(C)[C@H](C)CC[C@]3(CCC(=O)[C@H]32)[C@@H](C)[C@@H]1O | 1 (≈ 1.41 µM) | 1 (≈ 1.41 µM) | 1 (≈ 1.41 µM) | 1 (≈ 1.41 µM) | 1 (≈ 1.41 µM) | 1 | > 32 | 1 (≈ 1.41 µM) | 2 (≈ 2.83 µM) | > 32 | 2 (≈ 2.83 µM)
12 | C=C[C@]1(C)C[C@@H](OC(=O)CSc2ccccc2NC(=O)Cn2cc(CN3CCN(c4ccc(C)cc4)CC3)nn2)[C@]2(C)[C@H](C)CC[C@]3(CCC(=O)[C@H]32)[C@@H](C)[C@@H]1O | 1 (≈ 1.28 µM) | 2 (≈ 2.55 µM) | 0.5 (≈ 0.639 µM) | 1 (≈ 1.28 µM) | 0.5 (≈ 0.639 µM) | 1 | > 32 | 1 (≈ 1.28 µM) | 2 (≈ 2.55 µM) | > 32 | 4 (≈ 5.11 µM)
13 | C=C[C@]1(C)C[C@@H](OC(=O)CSc2ccccc2NC(=O)Cn2cc(CN3CCN(c4ccc(OC)cc4)CC3)nn2)[C@]2(C)[C@H](C)CC[C@]3(CCC(=O)[C@H]32)[C@@H](C)[C@@H]1O | 1 (≈ 1.25 µM) | 1 (≈ 1.25 µM) | 0.5 (≈ 0.626 µM) | 1 (≈ 1.25 µM) | 0.5 (≈ 0.626 µM) | 1 | > 32 | 1 (≈ 1.25 µM) | 2 (≈ 2.5 µM) | > 32 | 1 (≈ 1.25 µM)
14 | C=C[C@]1(C)C[C@@H](OC(=O)CSc2ccccc2NC(=O)Cn2cc(CN3CCN(c4ccccc4C)CC3)nn2)[C@]2(C)[C@H](C)CC[C@]3(CCC(=O)[C@H]32)[C@@H](C)[C@@H]1O | 1 (≈ 1.28 µM) | 4 (≈ 5.11 µM) | 1 (≈ 1.28 µM) | 1 (≈ 1.28 µM) | 2 (≈ 2.55 µM) | 1 | > 32 | 2 (≈ 2.55 µM) | 4 (≈ 5.11 µM) | > 32 | 1 (≈ 1.28 µM)
